{"data": "Assay results from different studies", "effect on": "cell growth or viability", "note": "Each line is one published result; the experiments were not run side by side."}
{"SMILES": "CCOc1ccc(C(=O)CC(SCc2ccc(Cl)cc2)C(=O)OC)cc1 (centres unmarked)", "cell line": "WM 266-4", "assay": "MTT", "conditions": "48 h", "measurement": "EC50", "result": "21 µM"}
{"SMILES": "Cc1nc(Nc2ncc(C(=O)Nc3c(C)cccc3Cl)s2)cc(N2CC[C@H](O)C2)n1", "cell line": "JeKo-1", "assay": "ATP luminescence", "conditions": "10 µM, 72 h", "measurement": "inhibition", "result": "37%"}
{"SMILES": "O=c1cc(OCc2cc(-c3ccccc3)no2)c2ccccc2o1", "cell line": "DND41", "assay": "MTS", "conditions": "72 h", "measurement": "IC50", "result": "> 100 µM"}
{"SMILES": "COc1ccc(-c2oc3ccc(O)c(CN4CCCCC4)c3c2C(=O)NCc2cn(Cc3ccccc3)nn2)cc1", "cell line": "J774.A1", "assay": "resazurin", "conditions": "18 h", "measurement": "IC50", "result": "8 µM"}
{"SMILES": "Clc1ccc(-c2cc(CNc3cccc4cccnc34)on2)c(Cl)c1", "cell line": "DND41", "assay": "MTS", "conditions": "72 h", "measurement": "IC50", "result": "53.9 µM"}
{"SMILES": "COc1cccc2c1C(=O)c1c(O)c3c(c(O)c1C2=O)C[C@@](O)(C(=O)CO)C[C@@H]3O[C@H]1C[C@H](N)[C@H](O)[C@H](C)O1", "cell line": "SU-DHL10", "assay": "ATP luminescence", "conditions": "72 h", "measurement": "IC50", "result": "0.32 µM"}
{"SMILES": "C[C@H]1CNCCN1c1nccc(-c2onc3c2CCC[C@@]32CCCc3sc(N)c(C#N)c32)n1", "cell line": "NCI-H727", "conditions": "5 days", "measurement": "EC50", "result": "0.406 µM"}
{"SMILES": "CCOC(=O)c1c(-c2ccc(OC)cc2)oc2ccc(OCc3cn(Cc4ccccc4)nn3)c(CN3CCCCC3)c12", "cell line": "J774.A1", "assay": "resazurin", "conditions": "18 h", "measurement": "IC50", "result": "37.9 µM"}
{"SMILES": "C[C@H](Oc1nccc(-c2noc([C@@]3(C)CCCc4sc(N)c(C#N)c43)n2)n1)[C@@H]1CCCN1C", "cell line": "NCI-H727", "conditions": "5 days", "measurement": "EC50", "result": "0.271 µM"}
{"SMILES": "FC(F)(F)c1cc(OCc2cc(-c3ccc(Cl)cc3Cl)no2)c2ccccc2n1", "cell line": "DND41", "assay": "MTS", "conditions": "72 h", "measurement": "IC50", "result": "> 100 µM"}
{"SMILES": "C[C@H]1CN(C)CCN1c1nccc(-c2noc3c2CCC[C@@]32CCCc3sc(N)c(C#N)c32)n1", "cell line": "NCI-H727", "conditions": "5 days", "measurement": "EC50", "result": "0.304 µM"}
{"SMILES": "COc1cc(C2C3=C(COC3=O)N(CCO)c3cc4c(cc32)CCC4)cc(OC)c1OC (centres unmarked)", "cell line": "MCF-12A", "assay": "ATP luminescence", "conditions": "48 h", "measurement": "IC50", "result": "5.5 µM"}
{"SMILES": "C[C@H]1CNCCN1c1nccc(-c2noc([C@@]3(C)CCCc4sc(N)c(C#N)c43)n2)n1", "cell line": "NCI-H727", "conditions": "5 days", "measurement": "EC50", "result": "> 1 µM"}
{"SMILES": "O=c1cc(OCc2cc(-c3ccc(C(F)(F)F)cc3)no2)c2ccccc2o1", "cell line": "DND41", "assay": "MTS", "conditions": "72 h", "measurement": "IC50", "result": "> 100 µM"}
